As a reminder, the CC50 is the concentration at which the toxic effect on the cells reaches its halfway point. The low end stands for greater toxicity to the cells, the high end for lower toxicity to the cells. Usually pEC50 stands for the EC50 on a negative log10 scale, so that one unit is a factor of ten.

pEC50: −log10 of the molar value. Calls of active or inactive are those of the source. The rule behind the calls is not given here.

Three molecules from ChEMBL document CHEMBL1649293, “Susceptibilities of human cytomegalovirus clinical isolates and other herpesviruses to new acetylated, tetrahalogenated benzimidazole D-ribonucleosides” (Antimicrob Agents Chemother, 2009) can be followed below.

Data set [1] has as its system Human betaherpesvirus 5. As to the kind of experiment: Antiviral activity against ganciclovir-sensitive HCMV infected in HFF assessed as formation of viral capsid type A at 10 uM measured after 72 hrs postinfection by electron microscopy. The data set is classed as functional. Put shortly:
(§1)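 HFF (1 × 10^6) infected with GCV-sensitive or GCV-resistant clinical isolates at MOI 1, with or without 10 μM compound. Cells fixed 72 h p.i., embedded, thin-sectioned, and examined by transmission EM at 120 kV. Nuclear A, B and C capsids counted.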

In data set [2] the test system is Human betaherpesvirus 5. The data set is described as follows: Antiviral activity against ganciclovir-resistant HCMV infected in HFF assessed as formation of viral capsid type A at 10 uM measured after 72 hrs postinfection by electron microscopy. The data set is classed as functional. Put shortly: as §1
Data set [3] is described as follows: Cytotoxicity against HFF after 8 days by XTT assay. The data set is classed as cell-based. The following applies: human, HFF cells. The procedure, abridged:
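XTT proliferation assay: HFF seeded at 5 × 10^4/well were exposed to a range of drug concentrations for 8 days at 37°C. XTT labeling mixture was then added for 4 h, and absorbance was read at 492 nm (reference 650 nm). CC50 was derived.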
A general note: Formazan colour is commonly taken as a measure of viable cells.

For data set [4], the system named is Murid betaherpesvirus 1 (mouse cytomegalovirus). As to the kind of experiment: Antiviral activity against MCMV Smith infected in NIH 3T3 assessed as viral plaque formation at 5 uM after 8 days by microscopy relative to control.
The test system of data set [5] is Human betaherpesvirus 5. The data set is described as follows: Antiviral activity against HCMV AD169 infected in HFF assessed as viral plaque formation at 5 uM after 8 days by microscopy relative to control. Type of data set: functional. Put shortly:
(§2)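 Plaque reduction with compound at a single concentration of 5 μM. After infection, plaques were counted under a microscope, and inhibition was expressed relative to untreated infected cells.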

For data set [6], the system named is Human betaherpesvirus 5. As to the kind of experiment: Antiviral activity against ganciclovir-resistant HCMV infected in HFF assessed as reduction in viral plaque formation after 8 days by microscopy. Type of data set: functional, organism-based. The following applies: Human betaherpesvirus 5, 192 h. Put shortly:
(§3)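 HFF (1 × 10^5/well) infected with GCV-sensitive or GCV-resistant clinical isolates at MOI 0.01. After 1 h, inoculum replaced by methyl cellulose overlay with DMEM, 3% FCS and compound dilutions in duplicate. Incubation 8 days at 37°C, then crystal violet staining and plaque counting by microscope. EC50 derived relative to untreated cells.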

The nature of data set [7]: Cytotoxicity against mouse NIH/3T3 cells after 8 days by XTT assay. Type of data set: cell-based, NIH3T3. The procedure, abridged: (§4)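 XTT cell-proliferation read-out after 8 days of exposure at 37°C to varied drug concentrations. Absorbance was read at 492 nm against 650 nm reference, 4 h after adding XTT labeling mixture. CC50 was determined.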
Data set [8] has as its system Human betaherpesvirus 5. As to the kind of experiment: Antiviral activity against ganciclovir-sensitive HCMV infected in HFF assessed as reduction in viral plaque formation after 8 days by microscopy. The data set is classed as functional, organism-based. Particulars: Human betaherpesvirus 5, 192 h. Put shortly:
as §3

The next data set concerns Human alphaherpesvirus 3. The data set is described as follows: Antiviral activity against VZV OKA infected in HFF assessed as viral plaque formation at 5 uM after 8 days by microscopy relative to control. The data set is classed as functional. Put shortly: as §2
Data set [9] is described as follows: Selectivity index, ratio of CC50 for HFF to EC50 for ganciclovir-sensitive HCMV infected in HFF.
A short description of data set [10]: Cytotoxicity against rat Rat2 cells after 8 days by XTT assay. The data set is classed as cell-based. The procedure, abridged: as §4
The subject of a further data set is Human alphaherpesvirus 1. As to the kind of experiment: Antiviral activity against Herpes simplex virus 1 KOS infected in HFF assessed as viral plaque formation at 5 uM after 8 days by microscopy relative to control. The data set is classed as functional. The procedure, abridged: as §2
Data set [11] has as its system Human betaherpesvirus 5. The data set is described as follows: Antiviral activity against ganciclovir-resistant HCMV infected in HFF assessed as formation of viral capsid type B at 10 uM measured after 72 hrs postinfection by electron microscopy. The data set is classed as functional. Put shortly: as §1
Data set [12] concerns Human betaherpesvirus 5. As to the kind of experiment: Antiviral activity against ganciclovir-sensitive HCMV infected in HFF assessed as cleavage of viral DNA concatemer at 30 uM measured after 72 hrs postinfection by […]. The data set is classed as functional, organism-based. The procedure, abridged: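 HFF (1 × 10^6) infected with a GCV-sensitive clinical isolate at MOI 1 in the presence of 30 μM compound. DNA was harvested at 72 h p.i. and separated by PFGE in 1% low-melting agarose (15–110 s, 150 V, 27 h). Cleavage into unit-length genomes was judged after ethidium bromide staining.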

Data set [13] relates to Human betaherpesvirus 5. The data set is described as follows: Antiviral activity against ganciclovir-sensitive HCMV infected in HFF assessed as formation of viral capsid type B at 10 uM measured after 72 hrs postinfection by electron microscopy. The data set is classed as functional. Put shortly: as §1
Data set [14] concerns Human betaherpesvirus 5. As to the kind of experiment: Antiviral activity against ganciclovir-resistant HCMV infected in HFF assessed as formation of viral capsid type C at 10 uM measured after 72 hrs postinfection by electron microscopy. Type of data set: functional. Put shortly:
as §1

The subject of data set [15] is Human betaherpesvirus 5. The data set is described as follows: Antiviral activity against ganciclovir-resistant HCMV infected in HFF assessed as cleavage of viral DNA concatemer at 30 uM measured after 72 hrs postinfection by […]. Type of data set: functional, organism-based.
The subject of data set [16] is Human betaherpesvirus 5. As to the kind of experiment: Antiviral activity against ganciclovir-sensitive HCMV infected in HFF assessed as formation of viral capsid type C at 10 uM measured after 72 hrs postinfection by electron microscopy. The data set is classed as functional. Put shortly: as §1
A short description of data set [17]: Selectivity index, ratio of CC50 for HFF to EC50 for ganciclovir-resistant HCMV infected in HFF. Put shortly: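 CC50 in HFF (5 × 10^4/well) after 8 days at 37°C with drug dilutions, read by XTT (4 h, A492 with 650 nm reference). EC50 from 8-day plaque reduction in HFF infected with GCV-resistant clinical isolate at MOI 0.01 under methyl cellulose, duplicates, crystal violet staining.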

In data set [18] the test system is Human betaherpesvirus 5. The data set is described as follows: Antiviral activity against ganciclovir-resistant HCMV infected in HFF assessed as cleavage of viral DNA concatemer at 10 uM measured after 72 hrs postinfection by […]. The data set is classed as functional, organism-based.
For data set [19], the system named is Human betaherpesvirus 5. The data set is described as follows: Antiviral activity against ganciclovir-sensitive HCMV infected in HFF assessed as cleavage of viral DNA concatemer at 10 uM measured after 72 hrs postinfection by […]. The data set is classed as functional, organism-based. Put shortly: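 HFF (1 × 10^6) infected with a GCV-sensitive clinical isolate at MOI 1 and treated with 10 μM compound. DNA was isolated 72 h p.i. and run by pulsed-field electrophoresis on 1% low-melting agarose (15–110 s pulses, 150 V, 27 h). Unit-length versus concatemeric DNA was viewed by ethidium bromide staining. Mock- and AD169-infected cells served as controls.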

On to `CC(=O)OC[C@H]1O[C@@H](n2c(Br)nc3c(Cl)c(Cl)c(Cl)cc32)[C@H](OC(C)=O)[C@@H]1OC(C)=O`, for which the Activity was found to be 10.7% with Human betaherpesvirus 5 [1]; 15.3% in the data set with Human betaherpesvirus 5 [2]; 70.8% in data set [4]; 0.42% in the data set with Human betaherpesvirus 5 [5]; 26.1% in the data set with Human alphaherpesvirus 3; 76.6% in the data set with Human alphaherpesvirus 1. In addition, the Activity is reported as 60.7% with Human betaherpesvirus 5 [11], 60.5% with Human betaherpesvirus 5 [13], 24% in the data set on Human betaherpesvirus 5 [14] and 28.8% with Human betaherpesvirus 5 [16]. Besides, the figures for the cytotoxic concentration (CC50) at 192 h in [3], in data set [7] and in data set [10] were 27.9 µM, 15.1 µM and 14.5 µM, respectively. For the same molecule, the negative-log EC50 (pEC50) is 6.30 with Human betaherpesvirus 5 [6] and 6.48 in the data set with Human betaherpesvirus 5 [8]. The Ratio CC50/EC50 in data set [9] worked out at 121; in [17], 55.8. For the same molecule, the result in the data set with Human betaherpesvirus 5 [12] and in the data set on Human betaherpesvirus 5 [15] was Active.

Take `CC(=O)OC[C@H]1O[C@@H](n2c(Cl)nc3c(Cl)c(Cl)c(Cl)cc32)[C@H](OC(C)=O)[C@@H]1OC(C)=O`: the Activity was found to be 10.5% with Human betaherpesvirus 5 [1]; 8.6% in the data set with Human betaherpesvirus 5 [2]; 68.3% in [4]; 0.25% with Human betaherpesvirus 5 [5]; 31.1% in the data set with Human alphaherpesvirus 3; 61.5% in the data set with Human betaherpesvirus 5 [11]. The Activity with Human betaherpesvirus 5 [13] came out at 76.4%; in the data set on Human betaherpesvirus 5 [14], 29.9%; with Human betaherpesvirus 5 [16], 13.3%. The CC50 at 192 h in data set [3] is 66.7 µM; in [7], 39.6 µM; in data set [10], 19.2 µM. In addition, the result in the data set with Human betaherpesvirus 5 [18] and with Human betaherpesvirus 5 [19] was Active. Besides, the results for the negative logarithm of the EC50 (pEC50) with Human betaherpesvirus 5 [6] and with Human betaherpesvirus 5 [8] were 6.82 and 6.47, respectively. Further, the Ratio CC50/EC50 in [9] is 202; in data set [17] it was 445.

As for `OC[C@H]1O[C@@H](n2c(Br)nc3cc(Cl)c(Cl)cc32)[C@H](O)[C@@H]1O`, the Activity in the data set on Human betaherpesvirus 5 [1] worked out at 13.6%; in the data set on Human betaherpesvirus 5 [2], 13.8%; in data set [4], 41.6%; in the data set on Human betaherpesvirus 5 [5] it was 0.34%; in the data set on Human alphaherpesvirus 3 it was 31.6%; in the data set on Human alphaherpesvirus 1, 46.6%. Also, the Activity in the data set with Human betaherpesvirus 5 [11] was determined as 55%; with Human betaherpesvirus 5 [13], 67.2%; in the data set with Human betaherpesvirus 5 [14], 31.2%; in the data set on Human betaherpesvirus 5 [16], 21.4%. Also, the values for the cytotoxic concentration (CC50) at 192 h in data set [3], in data set [7] and in [10] were 314 µM, 88.1 µM and 136 µM, respectively. For the same molecule, the results for the pEC50 in the data set on Human betaherpesvirus 5 [6] and in the data set with Human betaherpesvirus 5 [8] were 6.33 and 6.46, respectively. Further, the figures for the Ratio CC50/EC50 in [9] and in [17] were 896 and 667, respectively.
